# Laboratory results reported in ChEMBL document CHEMBL3352384, “Synthesis and biological activity of new salicylanilide N,N-disubstituted carbamates and thiocarbamates” (Bioorg Med Chem, 2014).
# What was measured:
# Mycobacterium avium [1] = assay: Antimycobacterial activity against Isoniazid, rifampicin, ofloxacin and ethambutol-resistant Mycobacterium avium 330/88 assessed as complete growth inhibition after 21 days; format: functional; conditions: 330/88, 504 h
# In short: (§1)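 M. tuberculosis 331/88 (H37Rv) inoculum diluted 10-3, M. avium 330/88 diluted 10-5. MIC is the lowest concentration giving complete growth inhibition. Isoniazid and p-aminosalicylic acid as references. Quadruplicate, repeated twice.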
# Mycobacterium kansasii [2] = assay: Antimycobacterial activity against Mycobacterium kansasii 235/80 assessed as complete growth inhibition after 7 days; format: functional; conditions: 235/80, 168 h
# In short: (§2)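 Dilutions of M. kansasii inoculum were 10-4 for strain 235/80 and 10-5 for clinical isolate 6509/96. MIC was the lowest concentration giving complete growth inhibition, run in quadruplicate and repeated twice.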
# Mycobacterium kansasii [3] = assay: Antimycobacterial activity against Mycobacterium kansasii 235/80 assessed as complete growth inhibition after 14 days; format: functional; conditions: 235/80, 336 h; in short: as §2
# Mycobacterium kansasii [4] = assay: Antimycobacterial activity against Mycobacterium kansasii 235/80 assessed as complete growth inhibition after 21 days; format: functional; conditions: 235/80, 504 h; in short: as §2
# Mycobacterium kansasii [5] = assay: Antimycobacterial activity against clinical isolate Mycobacterium kansasii 6509/96 assessed as complete growth inhibition after 7 days; format: functional; conditions: 6509/96, 168 h; in short: as §2
# Mycobacterium kansasii [6] = assay: Antimycobacterial activity against clinical isolate Mycobacterium kansasii 6509/96 assessed as complete growth inhibition after 14 days; format: functional; conditions: 6509/96, 336 h; in short: as §2
# Mycobacterium kansasii [7] = assay: Antimycobacterial activity against clinical isolate Mycobacterium kansasii 6509/96 assessed as complete growth inhibition after 21 days; format: functional; conditions: 6509/96, 504 h; in short: as §2
# [8] = Inhibition of Mycobacterium tuberculosis H37Rv isocitrate lyase assessed as glyoxylate phenyl hydrazone formation at 10 uM
# HepG2 = assay: Cytotoxicity against human HepG2 cells assessed as reduction in cell viability after 24 hrs by MTS assay; format: cell-based; conditions: HepG2, 24 h
# In short: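 HepG2 hepatocellular carcinoma cells (passage 3–4) were grown in Eagle's MEM with 10% FBS, 1% L-glutamine and non-essential amino acids. Compounds were added from DMSO at eight concentrations in triplicate, with 10% DMSO as the 0% viability control. Viability was read by tetrazolium salt reduction (CellTiter 96 AQueous One). IC50 is the concentration reducing viability to 50% of control.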
# [9] = test system: Mycobacterium tuberculosis; assay: Antimycobacterial activity against Mycobacterium tuberculosis H37Rv 331/88 assessed as complete growth inhibition after 14 days; format: functional; conditions: H37Rv 331/88, 336 h; in short: as §1
# [10] = test system: Mycobacterium tuberculosis; assay: Antimycobacterial activity against Mycobacterium tuberculosis H37Rv 331/88 assessed as complete growth inhibition after 21 days; format: functional; conditions: H37Rv 331/88, 504 h; in short: as §1
# Mycobacterium avium [11] = assay: Antimycobacterial activity against Isoniazid, rifampicin, ofloxacin and ethambutol-resistant Mycobacterium avium 330/88 assessed as complete growth inhibition after 14 days; format: functional; conditions: 330/88, 336 h; in short: as §1
# [12] = Selectivity index, ratio of IC50 for human HepG2 cells to MIC for atypical mycobacteria
# In short: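 Selectivity index = HepG2 IC50 / MIC. HepG2 cells (passage 3–4) grown in Eagle's MEM with 10% FBS, L-glutamine and non-essential amino acids. Compounds added from DMSO, eight concentrations in triplicate, tetrazolium-reduction colorimetric read-out. IC50 is the concentration reducing viability to 50% of control; 10% DMSO as 0% viability.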
# [13] = Selectivity index, ratio of IC50 for human HepG2 cells to MIC for Mycobacterium tuberculosis H37Rv; format: toxicity, cell-based; conditions: read-out: Selectivity Index
# In short: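 Selectivity index = HepG2 IC50 / MIC. HepG2 cells (passage 3–4) grown in Eagle's MEM with 10% FBS, L-glutamine and non-essential amino acids. Compounds added from DMSO, eight concentrations in triplicate, tetrazolium-reduction colorimetric read-out.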
SMILES,MIC (Mycobacterium avium [1]),MIC (Mycobacterium kansasii [2]),MIC (Mycobacterium kansasii [3]),MIC (Mycobacterium kansasii [4]),MIC (Mycobacterium kansasii [5]),MIC (Mycobacterium kansasii [6]),MIC (Mycobacterium kansasii [7]),inhibition [8],IC50 (HepG2),MIC [9],MIC [10],MIC (Mycobacterium avium [11]),Selectivity Index [12],selectivity ratio [13]
CN(C(=O)Oc1ccc(Cl)cc1C(=O)Nc1ccc(C(F)(F)F)cc1)c1ccccc1,250 µM,125 µM,125 µM,125 µM,125 µM,125 µM,125 µM,16%,> 100 µM,125 µM,125 µM,250 µM,,
Nc1ccc(C(=O)O)c(O)c1 [AMINOSALICYLIC ACID],125 µM,125 µM,1000 µM,> 1000 µM,32 µM,125 µM,500 µM,10%,2240 µM,62.5 µM,62.5 µM,32 µM,<2.2,35.8
CN(C)C(=O)Oc1ccc(Cl)cc1C(=O)Nc1ccc(Br)cc1,62.5 µM,62.5 µM,125 µM,125 µM,62.5 µM,62.5 µM,62.5 µM,9%,342 µM,16 µM,16 µM,62.5 µM,<=5.5,21.4
O=C(Nc1ccccc1)c1ccccc1O [SALICYLANILIDE],250 µM,125 µM,250 µM,250 µM,125 µM,250 µM,250 µM,9%,89.8 µM,32 µM,125 µM,125 µM,0.36,0.7
CN(C)C(=O)Oc1ccc(Cl)cc1C(=O)Nc1ccc(C(F)(F)F)cc1,250 µM,250 µM,250 µM,250 µM,250 µM,250 µM,250 µM,11%,6510 µM,> 1000 µM,> 1000 µM,250 µM,,
CN(C)C(=S)Oc1ccccc1C(=O)Nc1ccccc1,> 1000 µM,> 1000 µM,> 1000 µM,> 1000 µM,> 1000 µM,> 1000 µM,> 1000 µM,6%,> 500 µM,> 1000 µM,> 1000 µM,> 1000 µM,,
O=C(O)CC[N+](=O)[O-],> 1000 µM,> 1000 µM,> 1000 µM,> 1000 µM,> 1000 µM,> 1000 µM,> 1000 µM,25%,692 µM,,> 1000 µM,> 1000 µM,<0.7,< 0.7
CN(C)C(=O)Oc1ccccc1C(=O)Nc1ccccc1,1000 µM,1000 µM,1000 µM,1000 µM,1000 µM,1000 µM,1000 µM,10%,5990 µM,1000 µM,1000 µM,1000 µM,6,6
CN(C(=O)Oc1ccc(Cl)cc1C(=O)Nc1ccc(Br)cc1)c1ccccc1,250 µM,32 µM,125 µM,125 µM,32 µM,62.5 µM,125 µM,14%,945 µM,32 µM,32 µM,250 µM,<=29.5,29.5
CN(C(=O)Oc1ccccc1C(=O)Nc1ccccc1)c1ccccc1,> 1000 µM,250 µM,500 µM,500 µM,250 µM,500 µM,1000 µM,3%,280 µM,250 µM,250 µM,> 1000 µM,<=1.1,1.1
